For one assay, the system named is Pseudomonas aeruginosa. The assay can be described thus: Antibacterial activity against Pseudomonas aeruginosa MTCC 201 at 100 ug/well after 24 hrs by well diffusion assay. Format: functional. A digest of the protocol:
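17 h bacterial cultures swabbed onto Mueller Hinton agar; after 10 min wells were cut with a cork borer and loaded with compound from a 10 mg/mL stock, with a DMSO control. Plates were held at 37 °C for 24 h, and susceptibility was read as the diameter of the zone of inhibition in mm.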
A general note: In agar diffusion tests the substance spreads into inoculated agar from a disc or well.

The test system of a further assay is SAS. The assay can be described thus: Cytotoxicity against human SAS cells assessed as reduction in cell viability after 48 hrs by MTT assay. Format: functional, cell-based. Background: Formazan colour is commonly taken as a measure of viable cells.
Another assay relates to HeLa. The assay can be described thus: Cytotoxicity against human HeLa cells assessed as reduction in cell viability after 48 hrs by MTT assay. In kind it is functional, cell-based.
In assay [1] the test system is Staphylococcus aureus. The assay can be described thus: Antibacterial activity against methicillin-resistant Staphylococcus aureus by NCCLS method. In kind it is functional.
Assay [2] deals with Candida albicans. The assay can be described thus: Antifungal activity against fluconazole-resistant Candida albicans at 100 ug/well after 24 hrs by well diffusion assay. Conditions: read-out: DIZ. Format: functional. An outline of the steps:
(§1)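 Agar well diffusion on Mueller Hinton agar: 17 h cultures swabbed over the surface, wells cut with a cork borer after 10 min. Each well loaded with 10 µl of a 10 mg/mL DMSO stock (100 µg/well), with a DMSO control well. Plates incubated at 37 °C for 24 h. Zone of inhibition diameter measured in mm.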

For assay [3], the system named is Staphylococcus aureus. The assay can be described thus: Antibacterial activity against methicillin-resistant Staphylococcus aureus at 100 ug/well after 24 hrs by well diffusion assay. Format: functional. Conditions: read-out: DIZ. An outline of the steps: as §1
In assay [4] the test system is Candida albicans. The assay can be described thus: Antifungal activity against fluconazole-resistant Candida albicans by NCCLS method. In kind it is functional.

As a reminder, the IC50 is the concentration needed to halve the response being measured. By MIC is commonly meant the lowest concentration that inhibits growth of the organism.

In brackets after ≈: the same amount, converted by molar mass. Activity calls are given as the source filed them. The calls are words filed in the database; no cut-off is given here.

Consider `CC1=CC(=O)c2ccccc2C1=O` [MENADIONE], for which, in the assay with Pseudomonas aeruginosa, the “diameter of the inhibition zone (DIZ)” value was “inactive”. Further, the IC50 with SAS is 14 µM; in the assay with HeLa, 18 µM. For the same molecule, the MIC against Staphylococcus aureus [1] and in the assay with Candida albicans [4] was 15.6 µg/mL (≈ 90.6 µM) in each case. Moreover, the zone of inhibition at 100 µg/disc with Candida albicans [2] and in the assay on Staphylococcus aureus [3] was 11 mm in each case.

Turning to `CC[C@H](C)[C@H](NC(=O)CSC1=CC(=O)c2cccc(OC)c2C1=O)C(=O)OC`, the “diameter of the inhibition zone (DIZ)” value in the assay on Pseudomonas aeruginosa is “inactive”. Further, the results for the IC50 in the assay with SAS and in the assay on HeLa were 63 µM and 94.5 µM, respectively. Further, the MIC against Staphylococcus aureus [1] and against Candida albicans [4] was 15.6 µg/mL (≈ 38.5 µM) in each case. Besides, the zone of inhibition at 100 µg/disc in the assay on Candida albicans [2] was found to be 15 mm; in the assay on Staphylococcus aureus [3], 19 mm.

Consider `COC(=O)[C@@H](NC(=O)CSC1=CC(=O)c2cccc(OC)c2C1=O)C(C)C`, for which the “diameter of the inhibition zone (DIZ)” value in the assay on Pseudomonas aeruginosa is “inactive”. For the same molecule, the 50% inhibitory concentration (IC50) is 45 µM in the assay with SAS and more than 100 µM in the assay on HeLa. Besides, the MIC against Staphylococcus aureus [1] and in the assay on Candida albicans [4] was 15.6 µg/mL (≈ 39.9 µM) throughout. The zone of inhibition at 100 µg/disc in the assay on Candida albicans [2] was determined as 12 mm; in the assay on Staphylococcus aureus [3], 15 mm.

Turning to `CC[C@H](C)[C@H](NC(=O)CSC1=C(OC)C(=O)c2ccccc2C1=O)C(=O)OC`, in the assay on Pseudomonas aeruginosa, the “diameter of the inhibition zone (DIZ)” value is “inactive”. Moreover, the IC50 in the assay on SAS was determined as 60 µM; with HeLa, 82 µM. Besides, the minimal inhibitory concentration (MIC) against Staphylococcus aureus [1] and in the assay on Candida albicans [4] was 7.8 µg/mL (≈ 19.2 µM) each time. Also, the zone of inhibition at 100 µg/disc in the assay with Candida albicans [2] was 12 mm; in the assay on Staphylococcus aureus [3], 15 mm.

`COC(=O)CNC(=O)CSC1=CC(=O)c2cccc(OC)c2C1=O`: the “diameter of the inhibition zone (DIZ)” value in the assay with Pseudomonas aeruginosa is “inactive”. In addition, the IC50 with SAS and in the assay with HeLa was more than 100 µM each time. Further, the MIC was 3.9 µg/mL (≈ 11.2 µM) against Staphylococcus aureus [1] and 7.9 µg/mL (≈ 22.6 µM) in the assay on Candida albicans [4]. For the same molecule, the zone of inhibition at 100 µg/disc in the assay on Candida albicans [2] and in the assay with Staphylococcus aureus [3] was 19 mm in each case.
